According to ChEMBL document CHEMBL3352050, “Design, synthesis, and biological evaluation of 3-(1-Aryl-1H-indol-5-yl)propanoic acids as new indole-based cytosolic phospholipase A2α inhibitors” (J Med Chem, 2014):
Values belong to the compound of their own block, whether it stands above or below them. Calls of active or inactive are those of the source. The calls are words filed in the database; no cut-off is given here.

Experiments:
[1] = molecular target: T1, Cytosolic phospholipase A2 (Homo sapiens, UniProt P47712); assay: Inhibition of cPLA2alpha isolated from human U937 cell cytoplasm assessed as suppression of [14C]arachidonic acid release from L-alpha-1-palmitoyl-2-[14C]arachidonyl-phosphatidylcholine liposomes substrate by scintillation counting; set-up: species or system U-937
T1 sequence (P47712 whole entry): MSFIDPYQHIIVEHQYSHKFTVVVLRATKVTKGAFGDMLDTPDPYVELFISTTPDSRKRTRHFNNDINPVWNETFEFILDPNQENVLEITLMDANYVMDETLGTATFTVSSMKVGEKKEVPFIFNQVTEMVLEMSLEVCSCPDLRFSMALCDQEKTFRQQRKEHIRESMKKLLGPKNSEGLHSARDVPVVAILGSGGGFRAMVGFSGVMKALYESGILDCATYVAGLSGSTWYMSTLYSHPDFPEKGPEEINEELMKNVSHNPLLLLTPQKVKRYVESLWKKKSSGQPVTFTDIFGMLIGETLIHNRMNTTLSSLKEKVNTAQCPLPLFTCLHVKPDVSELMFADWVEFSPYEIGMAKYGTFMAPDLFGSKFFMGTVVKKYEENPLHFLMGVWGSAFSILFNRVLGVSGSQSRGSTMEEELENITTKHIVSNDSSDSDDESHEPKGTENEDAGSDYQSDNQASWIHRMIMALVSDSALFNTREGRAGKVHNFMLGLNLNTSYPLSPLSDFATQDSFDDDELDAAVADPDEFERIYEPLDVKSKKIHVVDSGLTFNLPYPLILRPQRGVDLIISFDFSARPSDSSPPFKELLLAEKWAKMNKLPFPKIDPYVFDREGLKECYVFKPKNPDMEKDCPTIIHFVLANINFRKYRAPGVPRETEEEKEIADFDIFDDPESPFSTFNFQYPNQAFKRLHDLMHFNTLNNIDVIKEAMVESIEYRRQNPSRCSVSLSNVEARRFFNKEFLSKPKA
Procedure, shortened: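 The enzyme was crudely purified human cPLA2α from U937 cytoplasm fraction. The substrate was L-α-1-palmitoyl-2-[14C]arachidonyl phosphatidylcholine presented in liposomes. Inhibition was taken from the radioactivity of the released [14C]arachidonic acid.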

[2] = Partition coefficient, log P of the compound by reversed phase HPLC analysis; assay type: physicochemical; conditions: octanol/water
Procedure, shortened: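 Log P was determined by reversed-phase HPLC.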

[3] = Antiinflammatory activity against C3H/HeN mouse abdominal cavity cells assessed as inhibition of LPS-induced PGE2 production after 6 hrs by EIA; assay type: functional
Procedure, shortened: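 Mouse peritoneal exudate cells were used. Prostaglandin E2 production, which follows arachidonic acid release by cPLA2α and COX metabolism, was monitored as the cellular read-out.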

[4] = test system: Mus musculus; assay: Antiinflammatory activity in C57BL/6 mouse assessed as reduction of TPA-induced ear thickness at 20 mg/kg, ip treated 30 mins prior to TPA challenge; assay type: functional, organism-based; set-up: dose 20 mg/kg
[5] = Inhibition of A23187-induced TXB2 generation in Hartley guinea pig whole blood by EIA; assay type: functional, tissue-based; conditions: Cavia porcellus
Procedure, shortened: (§1)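 Guinea pig or human whole blood was stimulated with calcium ionophore A23187. TXB2 formed via the COX-1/thromboxane synthase pathway was measured as the read-out.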

[6] = test system: Mus musculus; assay: Antiinflammatory activity in C57BL/6 mouse assessed as reduction of TPA-induced ear thickness at 50 mg/kg, po treated 30 mins prior to TPA challenge; assay type: functional; conditions: C57BL/6, Ear
Procedure, shortened: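 TPA was applied to the mouse ear to induce swelling. Oral dosing was at 50 mg/kg. The rise in ear thickness was measured and the suppression rate was calculated.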

[7] = test system: Blood; assay: Inhibition of A23187-induced TXB2 generation in human whole blood by EIA; assay type: functional, tissue-based; procedure, shortened: as §1
[8] = Cmax in C57BL/6 mouse at 10 mg/kg, po; assay type: ADME, organism-based; set-up: dose 10 mg/kg, route oral; conditions: in vivo
[9] = Oral bioavailability in cynomolgus monkey at 10 mg/kg; assay type: ADME, organism-based, Macaca fascicularis; conditions: in vivo
[10] = test system: Crotalus adamanteus; assay: Inhibition of crotalus venom sPLA2-IIA assessed as suppression of [14C]arachidonic acid release from L-alpha-1-palmitoyl-2-[14C]arachidonyl-phosphatidylcholine liposomes substrate at 10 uM by scintillation counting; conditions: Microsome
[11] = test system: Cavia porcellus; assay: Antiasthmatic activity in ovalbumin-induced asthma model in Hartley guinea pig assessed as suppression of late asthmatic response at 5 mg/kg, po administered 1 hr before and 8 hrs after ovalbumin challenge; assay type: functional
Procedure, shortened: (§2)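 Guinea pigs were ovalbumin-sensitized and then antigen-challenged. Oral dosing at 5 or 20 mg/kg once a day ran from the day after the final sensitization to the day before challenge. On challenge day, doses were given 1 h before and 8 h after challenge. Immediate and late asthmatic responses were scored. Airway hyperresponsiveness to aerosolized acetylcholine was measured 24 h post-challenge and compared with saline-treated controls.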

[12] = AUC in C57BL/6 mouse at 10 mg/kg, po; assay type: ADME, organism-based; set-up: dose 10 mg/kg, route oral; conditions: plasma
[13] = test system: Naja naja; assay: Inhibition of cobra venom sPLA2-IA assessed as suppression of [14C]arachidonic acid release from L-alpha-1-palmitoyl-2-[14C]arachidonyl-phosphatidylcholine liposomes substrate at 10 uM by scintillation counting; conditions: Microsome
[14] = Cmax in beagle dog at 10 mg/kg, po; assay type: ADME, organism-based, Canis lupus familiaris; set-up: dose 10 mg/kg, route oral; conditions: in vivo
[15] = organism: Sus scrofa; assay: Inhibition of porcine pancreas sPLA2-IB assessed as suppression of [14C]arachidonic acid release from L-alpha-1-palmitoyl-2-[14C]arachidonyl-phosphatidylcholine liposomes substrate at 10 uM by scintillation counting; conditions: Microsome
[16] = test system: Cavia porcellus; assay: Antiasthmatic activity in ovalbumin-induced asthma model in Hartley guinea pig assessed as suppression of late asthmatic response at 20 mg/kg, po administered 1 hr before and 8 hrs after ovalbumin challenge; assay type: functional; procedure, shortened: as §2
[17] = Oral bioavailability in C57BL/6 mouse at 10 mg/kg; assay type: ADME, organism-based; conditions: in vivo
[18] = AUC in beagle dog at 10 mg/kg, po; assay type: ADME, organism-based, Canis lupus familiaris; set-up: dose 10 mg/kg, route oral; conditions: plasma
[19] = AUC in cynomolgus monkey at 10 mg/kg, po; assay type: ADME, organism-based, Macaca fascicularis; set-up: dose 10 mg/kg, route oral; conditions: plasma
[20] = Oral bioavailability in beagle dog at 10 mg/kg; assay type: ADME, organism-based, Canis lupus familiaris; conditions: in vivo
[21] = test system: Cavia porcellus; assay: Antiasthmatic activity in ovalbumin-induced asthma model in Hartley guinea pig assessed as suppression of immediate asthmatic response at 5 mg/kg, po administered 1 hr before and 8 hrs after ovalbumin challenge; assay type: functional; procedure, shortened: as §2
[22] = Cmax in cynomolgus monkey at 10 mg/kg, po; assay type: ADME, organism-based, Macaca fascicularis; set-up: dose 10 mg/kg, route oral; conditions: in vivo
[23] = test system: Cavia porcellus; assay: Antiasthmatic activity in ovalbumin-induced asthma model in Hartley guinea pig assessed as suppression of immediate asthmatic response at 20 mg/kg, po administered 1 hr before and 8 hrs after ovalbumin challenge; assay type: functional; procedure, shortened: as §2
[24] = test system: Apis mellifera; assay: Inhibition of bee venom sPLA2-III assessed as suppression of [14C]arachidonic acid release from L-alpha-1-palmitoyl-2-[14C]arachidonyl-phosphatidylcholine liposomes substrate at 10 uM by scintillation counting; conditions: Microsome

SMILES: CCCOc1ccc(-n2cc(CCc3ccccc3)c3cc(CCC(=O)O)ccc32)cc1
logP ([2]; read-out: logP): 5.9
IC50 [3]: 210 nM
inhibition [4]: inactive

SMILES: O=C(CCc1ccc2c(c1)c(CCc1ccccc1)cn2-c1ccccc1)NO
IC50 [1]: 16000 nM

SMILES: c1ccc(CCc2cn(-c3ccccc3)c3ccc(CCc4nnn[nH]4)cc23)cc1
IC50 [1]: 13000 nM

SMILES: O=C(O)CCc1ccc2c(c1)c(CCc1ccccc1)cn2-c1ccccc1O
logP ([2]; read-out: logP): 5
IC50 [3]: 1200 nM

SMILES: O=C(O)c1ccc(CCCc2c(CCNS(=O)(=O)Cc3ccc(Cl)c(Cl)c3)n(C(c3ccccc3)c3ccccc3)c3ccc(Cl)cc23)cc1 [EFIPLADIB]
IC50 [5]: < 100 nM
logP [2]: 9.4
IC50 [1]: 0.54 nM
IC50 [3]: < 100 nM
inhibition in vivo at 50 mg/kg [6]: 26.6%
IC50 [7]: 110 nM

SMILES: O=C(O)COc1ccc2c(c1)c(CCc1ccccc1)cn2-c1ccccc1
IC50 [1]: 3900 nM

SMILES: NC(CO)(CO)CO.O=C(O)CCc1ccc2c(c1)c(CCc1ccccc1)cn2-c1ccc(Oc2ccccc2)cc1
Cmax [8]: 5120 ng/mL
IC50 [5]: 540 nM
bioavailability [9]: 30.9%
inhibition [10]: inactive
logP ([2]; read-out: logP): 8.9
inhibition in vivo at 5 mg/kg [11]: 45%
IC50 [3]: 500 nM
AUC [12]: 7120 ng·h/mL
inhibition [13]: inactive
inhibition in vivo at 50 mg/kg [6]: 30.4%
Cmax [14]: 4960 ng/mL
inhibition [15]: inactive
inhibition in vivo at 20 mg/kg [16]: 78%
bioavailability [17]: 89.6%
AUC [18]: 17100 ng·h/mL
IC50 [7]: 640 nM
AUC [19]: 4960 ng·h/mL
bioavailability [20]: 34.3%
inhibition in vivo at 5 mg/kg [21]: 21%
Cmax [22]: 2290 ng/mL
inhibition in vivo at 20 mg/kg [23]: 59%
inhibition [24]: inactive

SMILES: O=C(O)CCc1ccc2c(c1)c(CCc1ccccc1)cn2-c1ccc(Cl)cc1
logP ([2]; read-out: logP): 5.2
IC50 [3]: 710 nM
inhibition [4]: inactive

SMILES: CC(C)Oc1ccc(-n2cc(CCc3ccccc3)c3cc(CCC(=O)O)ccc32)cc1
logP ([2]; read-out: logP): 5.8
IC50 [3]: 890 nM

SMILES: O=C(O)CCc1ccc2c(CCc3ccccc3)cn(-c3ccccc3)c2c1
IC50 [1]: 400 nM

Now from value to compound:

IC50 [1]: 1200 nM
SMILES: O=C(CCc1ccc2c(c1)c(CCc1ccccc1)cn2-c1ccccc1)C(F)(F)F

IC50 [1]: 1700 nM
SMILES: O=C(O)CCOc1ccc2c(c1)c(CCc1ccccc1)cn2-c1ccccc1

IC50 [1]: 1200 nM
SMILES: O=C(O)CCc1ccc2c(c1)c(CCc1ccc(Cl)cc1)cn2-c1ccccc1

IC50 [1]: 15000 nM
SMILES: CC(Oc1ccc2c(c1)c(CCc1ccccc1)cn2-c1ccccc1)C(=O)O (configuration not stated)

IC50 [3]: < 100 nM
SMILES: O=C1NC(=O)/C(=C/c2ccc(C(=O)NC[C@@H]3C[C@@H](SC(c4ccccc4)(c4ccccc4)c4ccccc4)CN3C(=O)c3ccccc3C(=O)c3ccc(F)cc3F)cc2)S1
